Each block holds one compound with its values, some of them ahead of it. Active and inactive are the calls of the source. The rule behind the calls is not given here.
How the values were obtained:
Mus musculus [1] = assay: (§1) Evaluated in vivo for their ability to decrease plasma glucose levels in diabetic C57BL/KsJ db/db mouse at a dose 100 mg/kg/day, *p indicates <0.05; type: functional
In short: (§2)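 Mice dosed orally once daily for 4 days; plasma glucose and insulin measured and expressed as percent change versus a vehicle-treated group (mean ± SE, 4-6 mice/group). NS is generally less than -15% change. Significance is versus vehicle-treated mice.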

[2] = target: T1, Tyrosine-protein phosphatase non-receptor type 1 (Rattus norvegicus) (UniProt P20417); assay: Inhibition of PTPase (PTP1B) activity in rat hepatic membrane at 50 uM concentration, using pNPP as the substrate; type: cell membranes; conditions: Liver
T1 sequence (whole entry): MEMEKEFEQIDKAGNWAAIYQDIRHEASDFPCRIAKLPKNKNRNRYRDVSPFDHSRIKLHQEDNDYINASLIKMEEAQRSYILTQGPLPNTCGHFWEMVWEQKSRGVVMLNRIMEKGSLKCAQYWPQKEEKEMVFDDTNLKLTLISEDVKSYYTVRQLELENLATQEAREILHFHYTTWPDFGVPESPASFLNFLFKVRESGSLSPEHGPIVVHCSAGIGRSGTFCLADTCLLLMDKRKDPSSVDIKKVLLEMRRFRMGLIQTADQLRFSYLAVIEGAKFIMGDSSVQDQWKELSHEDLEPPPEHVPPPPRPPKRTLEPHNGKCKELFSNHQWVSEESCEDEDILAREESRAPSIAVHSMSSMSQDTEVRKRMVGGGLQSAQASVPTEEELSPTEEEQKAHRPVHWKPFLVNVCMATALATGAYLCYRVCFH
In short: (§3)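 Liver membranes from male Sprague-Dawley rats (100-150 g), about 30 µg protein per well. Preincubated 10 min at 37 °C with compound in 1.25% DMSO in 50 mM HEPES pH 7.4. Then 6.33 mM pNPP for 30 min at 37 °C, stopped with NaOH. p-Nitrophenol read at 410 nm. Run in triplicate. Reported as percent of untreated control.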

[3] = target: T2, Tyrosine-protein phosphatase non-receptor type 1 (Rattus norvegicus, UniProt P20417); assay: Inhibition of PTPase activity using recombinant r-PTP1B and IR-triphosphopeptide as substrate; ND is no data.
T2 sequence (P20417 whole entry): T1 sequence (whole entry)
In short: (§4)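 Rat recombinant PTP1B in 33 mM TRIS-HCl, 2 mM EDTA, 50 mM β-mercaptoethanol, pH 7.4 (about 1000-2000 nmol/min/mg). Preincubated 10 min at 37 °C with or without compound in HEPES buffer pH 7.4. Released phosphate read by malachite green-ammonium molybdate at 650 nm against a phosphate standard. Quadruplicates. IC50 by four-parameter logistic fit.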

Mus musculus [4] = assay: Evaluated in vivo for their ability to decrease plasma glucose levels in diabetic C57BL/KsJ ob/ob mouse at a dose 100 mg/kg/day, **p indicates <0.01; type: functional
In short: (§5)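 Diabetic db/db or ob/ob mice dosed orally once daily for 4 days. Plasma glucose and insulin reported as percent change from a vehicle-treated group. 4-6 mice per group. Significance set at p < 0.05 or p < 0.01 versus vehicle; NS means generally less than -15% change.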

Mus musculus [5] = assay: Evaluated for their ability to decrease plasma insulin levels in mouse at a dose 100 mg/kg/day, **p indicates <0.01; type: functional; in short: as §5
[6] = target: T3, Tyrosine-protein phosphatase non-receptor type 1 (Mus musculus) (UniProt P35821); assay: In vivo ability to decrease plasma glucose levels in diabetic C57BL/KsJ ob/ob mouse at a dose 100 mg/kg/day; type: functional, organism-based; in short: as §5
T3 sequence (whole entry): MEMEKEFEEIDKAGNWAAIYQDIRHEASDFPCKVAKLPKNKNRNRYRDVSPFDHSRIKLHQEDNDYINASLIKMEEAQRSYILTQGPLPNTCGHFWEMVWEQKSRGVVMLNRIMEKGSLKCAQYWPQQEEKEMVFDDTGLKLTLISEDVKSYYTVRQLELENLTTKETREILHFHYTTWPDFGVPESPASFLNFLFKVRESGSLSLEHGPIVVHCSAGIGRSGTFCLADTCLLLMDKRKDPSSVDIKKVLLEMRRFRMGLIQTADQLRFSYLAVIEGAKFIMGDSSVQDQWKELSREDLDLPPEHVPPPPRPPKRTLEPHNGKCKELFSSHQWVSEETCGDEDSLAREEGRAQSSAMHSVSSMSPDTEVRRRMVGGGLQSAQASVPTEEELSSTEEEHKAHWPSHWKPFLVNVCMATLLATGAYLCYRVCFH

[7] = target: T3, Tyrosine-protein phosphatase non-receptor type 1 (Mus musculus); assay: Ability to decrease plasma insulin levels in mouse at a dose 100 mg/kg/day; type: functional, organism-based; in short: as §5
Mus musculus [8] = assay: as §1; type: functional; in short: as §5; remark: listed apart in the source
Mus musculus [9] = assay: Evaluated in vivo for their ability to decrease plasma glucose levels in diabetic C57BL/KsJ db/db mouse at a dose 100 mg/kg/day; NS is non significant, generally less than - 15% change; type: functional, organism-based; in short: as §5
[10] = target: T4, Tyrosine-protein phosphatase non-receptor type 1 (Homo sapiens) (UniProt P18031); assay: % inhibition of PTPase activity, recombinant human Protein-tyrosine phosphatase 1B as the enzyme at a concentration 50 uM
T4 sequence (whole entry): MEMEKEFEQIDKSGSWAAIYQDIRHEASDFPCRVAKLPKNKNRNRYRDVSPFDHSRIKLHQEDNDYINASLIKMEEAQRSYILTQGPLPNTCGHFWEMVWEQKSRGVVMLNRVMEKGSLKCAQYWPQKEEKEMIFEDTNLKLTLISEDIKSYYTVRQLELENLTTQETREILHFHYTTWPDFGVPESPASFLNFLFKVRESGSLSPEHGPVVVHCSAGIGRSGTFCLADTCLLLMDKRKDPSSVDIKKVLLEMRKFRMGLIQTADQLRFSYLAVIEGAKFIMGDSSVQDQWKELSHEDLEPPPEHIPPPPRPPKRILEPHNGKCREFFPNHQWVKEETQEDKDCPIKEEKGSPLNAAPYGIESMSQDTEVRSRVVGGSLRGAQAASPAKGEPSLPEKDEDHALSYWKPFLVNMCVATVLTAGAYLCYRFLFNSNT
In short: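 Human recombinant PTP1B (321 aa form) dephosphorylating IR-triphosphopeptide (pY1146/1150/1151), 50 µM final. Run as for the rat enzyme: 10 min preincubation with compound at 37 °C, pH 7.4, then 30 min reaction at 37 °C. Phosphate read by malachite green-ammonium molybdate at 650 nm. Quadruplicates. IC50 by four-parameter logistic regression.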

[11] = target: T1, Tyrosine-protein phosphatase non-receptor type 1 (Rattus norvegicus); assay: Inhibition of Protein-tyrosine phosphatase 1B activity in rat hepatic membrane at a concentration of 50 uM using pNPP as the substrate; type: cell membranes; conditions: Liver; in short: as §3
Mus musculus [12] = assay: Evaluated for their ability to decrease plasma insulin levels in mouse at a dose 100 mg/kg/day; **p indicates <0.01; type: functional; in short: as §2
Mus musculus [13] = assay: Evaluated in vivo for their ability to decrease plasma glucose levels in diabetic C57BL/KsJ ob/ob mouse at a dose 100 mg/kg/day; **p indicates <0.01; type: functional; in short: as §2
Mus musculus [14] = assay: Evaluated in vivo for their ability to decrease plasma glucose levels in diabetic C57BL/KsJ db/db mouse at a dose 100 mg/kg/day. *p indicates <0.05; type: functional; in short: as §2
[15] = target: T1, Tyrosine-protein phosphatase non-receptor type 1 (Rattus norvegicus); assay: Inhibition of PTPase activity using recombinant Protein-tyrosine phosphatase 1B as the enzyme and IR-triphosphopeptide as substrate at 50 uM
In short: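 Recombinant rat PTP1B (human 321-aa form assayed the same way), activity about 1000-2000 nmol/min/mg, preincubated with compound for 10 min at 37 °C in HEPES pH 7.4. The reaction is started with 50 µM triphosphorylated insulin receptor 1142-1153 dodecapeptide and run 30 min at 37 °C. Released phosphate read by malachite green-molybdate at 650 nm, in quadruplicate. Result is percent inhibition versus control.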

Mus musculus [16] = assay: Evaluated for their ability to decrease plasma insulin levels in mouse at a dose 100 mg/kg/day.; NS is non significant; type: functional, organism-based; in short: as §5
[17] = target: T2, Tyrosine-protein phosphatase non-receptor type 1; assay: Inhibition of PTPase activity in rat hepatic membrane at a concentration of 50 uM using pNPP as the substrate; type: cell membranes, Liver; in short: as §3
[18] = target: T1, Tyrosine-protein phosphatase non-receptor type 1 (Rattus norvegicus); assay: Inhibition of PTPase activity using recombinant r-PTP1B as the enzyme and IR-triphosphopeptide as substrate at 50 uM; in short: as §4
Mus musculus [19] = assay: Evaluated in vivo for their ability to decrease plasma glucose levels in diabetic C57BL/KsJ ob/ob mouse at a dose 100 mg/kg/day; NS is non significant; type: functional, organism-based; in short: as §5
[20] = target: T5, Tyrosine-protein phosphatase non-receptor type 1 (Homo sapiens, UniProt P18031); assay: Concentration required to inhibit PTPase activity, recombinant Protein Tyrosine Phosphatase 1b as the enzyme at a concentration 2.5 uM.; in short: as §4
T5 sequence (P18031 whole entry): T4 sequence (whole entry)

Mus musculus [21] = assay: Evaluated in vivo for their ability to decrease plasma glucose levels in diabetic C57BL/KsJ ob/ob mouse at a dose 70 mg/kg/day; NS is not significant; type: functional, organism-based; in short: as §5
Mus musculus [22] = assay: Evaluated in vivo for their ability to decrease plasma glucose levels in diabetic C57BL/KsJ db/db mouse at a dose 100 mg/kg/day; NS is not significant; type: functional, organism-based; in short: as §5
Mus musculus [23] = assay: Evaluated for their ability to decrease plasma insulin levels in mouse at a dose 70 mg/kg/day; NS is not significant; type: functional, organism-based; in short: as §5

inhibition [2]: 57%
IC50 [3]: Not significant
SMILES: C/C(=C\Cn1oc(=O)[nH]c1=O)c1cccc(OCc2nc(-c3ccc(OC(F)(F)F)cc3)oc2C)c1
Decrease (Mus musculus [1]): 41%
Decrease (Mus musculus [4]): 39%
Decrease (Mus musculus [5]): 82%

Decrease [6]: Not significant
inhibition [2]: 4.3%
Decrease [7]: Not significant
SMILES: C/C(=C\Cn1oc(=O)[nH]c1=O)c1ccc(OCc2nc(-c3ccc(C(F)(F)F)cc3)oc2C)cc1
Decrease (Mus musculus [8]): 16%

Decrease [6]: Not significant
inhibition [2]: 36%
IC50 [3]: Not significant
Decrease [7]: Not significant
SMILES: C/C(=C\CC1OC(=O)NC1=O)c1cccc(OCCc2nc(-c3ccccc3)oc2C)c1 (stereo unspecified)
Decrease (Mus musculus [9]): inactive

SMILES: CCC/C(=C\Cn1oc(=O)[nH]c1=O)c1cccc(OCc2nc(-c3ccc(C(F)(F)F)cc3)oc2C)c1
inhibition [10]: 1.9%
inhibition [11]: 58%
Decrease (Mus musculus [12]): 82%
Decrease (Mus musculus [13]): 58%
Decrease (Mus musculus [14]): 59%
inhibition [15]: 2%

Inhibition % [17]: 24%
inhibition [18]: 0.6%
SMILES: Cc1oc(-c2ccc(C(F)(F)F)cc2)nc1COc1cccc(/C(=C/Cn2oc(=O)[nH]c2=O)C(C)(C)C)c1
Decrease (Mus musculus [16]): inactive
Decrease (Mus musculus [19]): inactive

inhibition [2]: 5%
IC50 [20]: 9 µM
SMILES: C/C(=C\Cn1oc(=O)[nH]c1=O)c1cccc(OCc2ccccn2)c1

inhibition [11]: 57%
inhibition [15]: 1.4%
SMILES: C/C(=C\C=C\Cn1oc(=O)[nH]c1=O)c1cccc(OCc2nc(-c3ccccc3)oc2C)c1
Decrease (Mus musculus [21]): inactive
Decrease (Mus musculus [22]): inactive
Decrease (Mus musculus [23]): inactive

Source: ChEMBL document CHEMBL1132971, “New azolidinediones as inhibitors of protein tyrosine phosphatase 1B with antihyperglycemic properties” (J Med Chem, 2000)
